# From article PMC11661184 (bioRxiv, 2024)
# Numbering of substitutions follows the chain as printed. Numbers in names are those of the source.
# B1: WT hTRPA1: wild type human TRPA1 channel (protein)
# chain: MKRSLRKMWRPGEKKEPQGVVYEDVPDDTEDFKESLKVVFEGSAYGLQNFNKQKKLKRCDDMDTFFLHYAAAEGQIELMEKITRDSSLEVLHEMDDYGNTPLHCAVEKNQIESVKFLLSRGANPNLRNFNMMAPLHIAVQGMNNEVMKVLLEHRTIDVNLEGENGNTAVIIACTTNNSEALQILLKKGAKPCKSNKWGCFPIHQAAFSGSKECMEIILRFGEEHGYSRQLHINFMNNGKATPLHLAVQNGDLEMIKMCLDNGAQIDPVEKGRCTAIHFAATQGATEIVKLMISSYSGSVDIVNTTDGCHETMLHRASLFDHHELADYLISVGADINKIDSEGRSPLILATASASWNIVNLLLSKGAQVDIKDNFGRNFLHLTVQQPYGLKNLRPEFMQMQQIKELVMDEDNDGCTPLHYACRQGGPGSVNNLLGFNVSIHSKSKDKKSPLHFAASYGRINTCQRLLQDISDTRLLNEGDLHGMTPLHLAAKNGHDKVVQLLLKKGALFLSDHNGWTALHHASMGGYTQTMKVILDTNLKCTDRLDEDGNTALHFAAREGHAKAVALLLSHNADIVLNKQQASFLHLALHNKRKEVVLTIIRSKRWDECLKIFSHNSPGNKCPITEMIEYLPECMKVLLDFCMLHSTEDKSCRDYYIEYNFKYLQCPLEFTKKTPTQDVIYEPLTALNAMVQNNRIELLNHPVCKEYLLMKWLAYGFRAHMMNLGSYCLGLIPMTILVVNIKPGMAFNSTGIINETSDHSEILDTTNSYLIKTCMILVFLSSIFGYCKEAGQIFQQKRNYFMDISNVLEWIIYTTGIIFVLPLFVEIPAHLQWQCGAIAVYFYWMNFLLYLQRFENCGIFIVMLEVILKTLLRSTVVFIFLLLAFGLSFYILLNLQDPFSSPLLSIIQTFSMMLGDINYRESFLEPYLRNELAHPVLSFAQLVSFTIFVPIVLMNLLIGLAVGDIAEVQKHASLKRIAMQVELHTSLEKKLPLWFLRKVDQKSTIVYPNKPRSGGMLFHIFCFLFCTGEIRQEIPNADKSLEMEILKQKYRLKDLTFLLEKQHELIKLIIQKMEIISETEDDDSHCSFQDRFKKEQMEQRNSRWNTVLRAVKAKTHHLEP
# B2: W1103A hTRPA1: hTRPA1 with W1103 mutated to alanine (protein)
# chain: B1 chain with W1103A
# B3: WT C. elegans TRPA1: WT C. elegans TRPA1, MBP-tagged (protein)
# chain: MSKKSLGLDVRLELEGLISNDDTIRSEKDGRQASIFRVAELDARTEADNLRSIIHQSAREGNVNALQEALLKAPLAVNAQDGDFMTPLHYAARYGNYDAVKLLLSKNALPNTKNREGDTPLHIASKYIYGYSDICSIIDEDQADSARKYNTATKKIINALVSENAEIDPVNKYQLTPLHYAAMKSNFSALHALIKLKADVDAEDDNKMTPLLLACVHGSQEIIQELIKANSNVTKRDQRLNTVFHIVALRGEPEYLEMMMDHDPVEAIKALNLFNNEKKTPLRMAVEGNHPETLKKILQMEKKNSCKWMDREKELIHFAAEKGFLEVLKALVEAGGNKNELNEVKAVPLHVAAQMNQLEVVSYLIEEEKDNIDVVDEQGLTPLMMAVTHDSKKCVEYLIAKKANLTITDKDERTPVFIGAKFNALSSVEYILDHLRKKNKETERSALKSPTRNTLRIVSEDVRRTMVNMVDRDQNTPMHIVASNGYLEMMQLLQKHGASITQVNEDEETALHRAAIGGQTGAVRQLLEWDIRLLLMKDEMGNSALHLAARSGHDATTKVLLDNGADKEAKNSYQKTPLQVAVDSGKLETCQRLVAKGAQIESSSDTKTVLHTAAFYGNESIVRYFIAEGVTIDRRDEEGKTAFDIACENDHKDVARAFLETDQWKNLMIPCDVIPLDKHRNPVNMKRRTPFRTLLTKFPELASFVMDNCIEKSKEETDSTQSVAYNFEFLDDTYMMRCVSDDGTGEQLIGCKSAYDEDFKLEKDAQSYASNYDRVYKYHPLKLMADAEKLHLLNHPLSKALLKYKWNRLGRPMYYFALFMYLVFIVSLTQYVRHTKAPYNVWNEESYYDSEYFDENETCPQINTTKPDVVWKIIIQTLAVCQILVECFQLFQRKFAYLVNWENWIDCFIYSTALITVYDFSECSATSGVRQNWQWILAALCIFFGWINLLFMIRKMPRFGIFVVMFVDIVKTFFRFFPVFVLFIIAFSSSFYVILQNRPEFSTIFMSPLKTTVMMIGEFEFTGIFHGDETTHAEKMFGPAHTAVACALFFFFCIIMTILLMNLLVGLAVDDIKGVQEKAELKRLAMQVDLVLQIEASLHFFIQRTKKYATCRYATFPYGKLHKTGFAGWWSNFRRRFGLSVSTDPEIDEMYEREAEFTSEMTQKLQNQAAKLKNIQENIDVMYEKQVRLEAIIAKLATGLNINIELEEKDN
# Legend:
# [1] = target: 3xFLAG-TurboID-CaM C-lobe (human); experiment: proximity labelling
# [2] = system: CaM (Calmodulin-agarose); experiment: CaM-agarose pulldown of TRPA1 constructs; format: binding
# Procedure, shortened: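 HEK293T cells were transfected with tagged TRPA1 constructs and lysed after 16-24 h in Tris pH 8.0 buffer containing 5 mM DDM and 500 µM EGTA. Free Ca²⁺ was set with CaCl₂, calculated from EGTA constants. 100 µg lysate was incubated with CaM-agarose for 1 h at 4 °C, washed, then eluted with 5 mM EGTA. Detection was by anti-FLAG or anti-MBP immunoblot, with tubulin input control. Enrichment is relative to the maximum within each replicate.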
# [3] = system: TurboID-CaM C-lobe; experiment: Proximity biotinylation in HEK293T cells; format: cell-based, human; conditions: 50 µM biotin 15 min, basal Ca2+; n=4
# Procedure, shortened: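 HEK293T cells co-expressed 3xFLAG-TurboID or 3xFLAG-TurboID-CaM C-lobe with 3xFLAG-hTRPA1 variants. About 48 h post-transfection, 50 uM biotin was added to the culture medium. After 15 min, cells were lysed and proteins captured on anti-FLAG resin (1 h, 4 °C), then eluted with 125 µg/ml 3xFLAG peptide. Biotinylated proteins were detected with HRP-streptavidin (1:50,000).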
# [4] = system: V5-tagged WT CaM; experiment: Immunofluorescence co-localization with V5-WT CaM in Neuro2A cells; format: cell-based, human; conditions: resting Neuro2A cells, Airyscan
# Procedure, shortened: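 Neuro2A cells were grown in DMEM with 10% FBS, transfected, then placed on poly-L-lysine coverslips for 16-20 h. Cells were fixed in 4% PFA, permeabilised with 0.1% Triton and blocked in 4% BSA. Staining used anti-V5 (1:500), Alexa488 anti-mouse (1:700) and Cy3 anti-FLAG (1:500), each for 45 min at RT. Airyscan images (63x oil) were deconvolved. Per-cell pixel-intensity Pearson's R used thresholds from mono-stained samples. Mean ± SD; two-tailed t-test.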
# [5] = system: hTRPA1 expressed in Xenopus laevis oocytes; experiment: Two-electrode voltage clamp, Ca2+ potentiation and desensitization; format: cell-based, human; conditions: for Potentiation by extracellular Ca2+ / Slowing of desensitization versus WT hTRPA1, intracellular Ca2+ chelated / Slowing of potentiation versus WT hTRPA1 / Slowing of desensitization versus WT hTRPA1: 1.8 mM Ca2+; for Potentiation by extracellular Ca2+: comparable peak current amplitudes; for Desensitization time constant / Potentiation time constant: 1.8 mM extracellular Ca2+, n=10 oocytes; for Slowing of desensitization versus WT hTRPA1, intracellular Ca2+ chelated: 500 µM EGTA-AM 20 min
# [6] = system: hTRPA1 expressed in Xenopus laevis oocytes; format: cell-based, human
molecule,measurement,setting,value
3xFLAG-WT hTRPA1 (wild type human TRPA1) (from UniProt O75762 1-1119) (natural protein),percent increase in biotinylation with TurboID-CaM C-lobe against free TurboID,[1],40%
B1,CaM binding (CaM-agarose enrichment),"[2]; 0.1 µM Ca2+ (resting cytosolic), HEK293T lysate, immunoblot, n=11",robust interaction
same,CaM binding (CaM-agarose enrichment),"[2]; absence of Ca2+ (0 µM), HEK293T lysate, immunoblot",failed to bind CaM
same,CaM binding (CaM-agarose enrichment),"[2]; intermediate (500 µM) and extracellular (2 mM) Ca2+, n=11",stepwise decrease in binding
same,Increase in TRPA1 biotinylation with TurboID-CaM C-lobe versus TurboID,[3],approximately 40%
same,Co-localization with WT CaM (deconvolved IF images),[4],pronounced co-localization
same,Desensitization with 10 mM versus 1.8 mM extracellular Ca2+,"[5]; 250 µM AITC, 125 µM niflumic acid, n=9",desensitize faster
same,Potentiation by extracellular Ca2+,[5]; 250 µM AITC,rapid potentiation
same,Desensitization time constant,"[5]; +80 mV, 250 µM AITC",12.5 s
same,Potentiation time constant,"[5]; +80 mV, 250 µM AITC",2.2 s
same,Desensitization after extracellular Ca2+ addition,[5]; within 25 seconds of 1.8 mM Ca2+,nearly complete desensitization
same,Desensitization time constant,"[5]; −80 mV, 250 µM AITC",11.9 s
same,Potentiation time constant,"[5]; −80 mV, 250 µM AITC",2.7 s
B2,CaM binding at basal Ca2+ concentration,"[2]; basal Ca2+, n=3 independent experiments",completely ablated CaM binding
same,TRPA1 biotinylation with TurboID-CaM C-lobe,[3],loss in biotinylation
same,AITC sensitivity versus WT hTRPA1,[6]; Ca2+-free,slightly reduced AITC sensitivities
same,Gating kinetics and peak current amplitudes,"[6]; absence of Ca2+, activation and closing at +80 mV, n=8",not significantly different from WT hTRPA1
same,Faster desensitization rate with 10 mM than with 1.8 mM extracellular Ca2+,"[5]; 250 µM AITC, 125 µM niflumic acid, n=10 or 11",approximately 3 fold
same,Potentiation by extracellular Ca2+,[5]; 250 µM AITC,rapid potentiation
same,Slower desensitization than WT hTRPA1 with 1.8 mM Ca2+,"[5]; 250 µM AITC, 10 mM extracellular Ca2+, 125 µM niflumic acid",approximately 4 fold
same,Desensitization profile with buffered intracellular Ca2+,[5]; 500 µM EGTA-AM 20 min pre-incubation,delayed desensitization profile compared to WT hTRPA1 channels and a faster desensitization profile than W1103A hTRPA1 channels without intracellular Ca^2+ buffering
same,"Potentiation kinetics versus WT hTRPA1, buffered intracellular Ca2+","[5]; 500 µM EGTA-AM, n=8",did not exhibit a significant change to potentiation kinetics
same,Residual activity after extracellular Ca2+ (of initial activity),"[5]; 5 minutes after 1.8 mM extracellular Ca2+, n=10 or 12 oocytes",10–20%
same,Increase in translocated charge versus WT hTRPA1,[5]; +80 mV,10 fold
same,"Slowing of desensitization versus WT hTRPA1, intracellular Ca2+ chelated","[5]; +80 mV, n=8",10.5 fold
same,Slowing of potentiation versus WT hTRPA1,[5]; +80 mV,~ 1.8 fold
same,Slowing of desensitization versus WT hTRPA1,"[5]; +80 mV, n=10 or 12 oocytes",20 fold
same,Increase in translocated charge versus WT hTRPA1,[5]; −80 mV,20 fold
same,"Slowing of desensitization versus WT hTRPA1, intracellular Ca2+ chelated","[5]; −80 mV, n=8",10.7 fold
same,Slowing of potentiation versus WT hTRPA1,[5]; −80 mV,~ 3 fold
same,Slowing of desensitization versus WT hTRPA1,"[5]; −80 mV, n=10 or 12 oocytes",15 fold
B3,CaM binding of TRPA1 species orthologues,"[2]; MBP-tagged constructs, absence or presence of Ca2+, four independent experiments",failed to bind CaM
